Our source for the GFP response vs DMSO, GFP response relative to DMSO and GFP response, % of DMSO values is PubChem BioAssay.

A short description of test [1]: hit retest on RPL19A-GFP reporter strain – cell-based, S. cerevisiae, flow cytometry, cherry picks, mother/daughter gates, confirmation (AID 2270;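 active = GFP response below 50% of the DMSO control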). The following applies: 3 h, at 10 µM, stronger effect = lower value, 100 = same GFP as DMSO wells. (A flow cytometer gives signals particle by particle.)
Test [2] can be described thus: yeast TOR pathway reporter LAP4-GFP change – cell-based, cherry picks, flow cytometry, mother/daughter gates, confirmation (AID 2271;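 active = GFP response above 150% of the DMSO control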;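 note: ratio of sample to DMSO plate mean so 100% equals DMSO level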). The following applies: S. cerevisiae LAP4-GFP strain, 3 h, at 10 µM, stronger effect = higher value, 100 means same as DMSO control. An outline of the steps: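 System: GFP-fusion yeast strain; Incubation: compound exposure 3 h at 30 °C, end-over-end rotation; Measured by: GFP by flow cytometry; Read-out: median GFP fluorescence as percent of plate-mean DMSO wells; Medium: synthetic complete (SC) yeast growth medium; Compound: single test-compound dose, 10 µM final; Benchmarks: DMSO-only negative wells, rapamycin 400 ng/mL positive wells.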

Test [3] in a line: TOR pathway reporter MEP2-GFP, retest of hits – S. cerevisiae, flow cytometry GFP, cherry picks, confirmation (AID 2272;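 active = GFP response above 150% of the DMSO control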;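 note: ratio of well signal to plate DMSO mean so 100% equals DMSO level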). Particulars: S. cerevisiae MEP2-GFP strain, 3 h, at 10 µM, stronger effect = higher value.
Test [4] in a line: yeast AGP1-GFP fluorescence change, single-dose – cell-based, flow cytometry, S. cerevisiae, cherry picks, confirmation (AID 2273).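 Note: median GFP channel fluorescence over the whole cell population gate.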 Particulars: S. cerevisiae AGP1-GFP strain, 3 h, at 10 µM.
A short description of test [5]: TOR pathway CIT2 reporter hit retest – S. cerevisiae, GFP fusion, cherry picks, mother/daughter gates, confirmation (AID 2274). The following applies: S. cerevisiae CIT2-GFP strain, flow cytometry, 3 h, at 10 µM, stronger effect = higher value.
[6] abbreviates: measured here: daughter cell gate.
The mark [7] stands for this setting: measured here: mother cell gate.
[8] abbreviates: measured here: daughter cell gate response.
The mark [9] stands for this setting: measured here: mother cell gate response.

Calls of active or inactive are those of the source.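 Rule for the calls, unless noted: active = GFP response above 150% of the DMSO level; inconclusive = fewer than 70 events counted for a yeast strain; inactive = the rest.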

As to `Cc1cc(O)c(C(=O)/C=C/c2ccc(Cl)cc2)c(=O)o1`, the GFP response vs DMSO in test [1] is 97.2% (inactive); in test [1] (setting [6]) it was 101%; in test [1] (setting [7]), 95.5%; in test [3] it was 110% (inactive). The GFP response relative to DMSO was 180% (active) in test [2], 156% in test [2] (setting [8]) and 180% in test [2] (setting [9]). Also, the GFP response, % of DMSO is 99.7% (inactive) in test [4], 95% (inactive) in test [5], 104% in test [5] (setting [6]) and 86.3% in test [5] (setting [7]).

Take `Cc1ccc(S(=O)(=O)N(CC(=O)Nc2cccnc2)c2ccccc2C)cc1`: the GFP response vs DMSO is 104% (inactive) in test [1], 100% in test [1] (setting [6]), 105% in test [1] (setting [7]) and 105% (inactive) in test [3]. The results for the GFP response relative to DMSO in test [2], in test [2] (setting [8]) and in test [2] (setting [9]) were 97% (inactive), 95.9% and 97.3%, respectively. Besides, the GFP response, % of DMSO in test [4] is 98.6% (inactive); in test [5] it was 94.4% (inactive); in test [5] (setting [6]), 92%; in test [5] (setting [7]), 94.4%.

Regarding `COc1cccc(CNC(=O)CCC(=O)N2Cc3cccc(OC)c3Oc3ncccc32)c1OC`, the GFP response vs DMSO is 99.4% (inactive) in test [1], 99.9% in test [1] (setting [6]), 99.2% in test [1] (setting [7]) and 102% (inactive) in test [3]. Moreover, the values for the GFP response relative to DMSO in test [2], in test [2] (setting [8]) and in test [2] (setting [9]) were 95.4% (inactive), 96% and 94%, respectively. The GFP response, % of DMSO in test [4] is 100% (inactive); in test [5] it was 104% (inactive); in test [5] (setting [6]) it was 105%; in test [5] (setting [7]), 104%.

Regarding `Cc1ccccc1C(=O)Nc1cccc(N)c1`, the GFP response vs DMSO in test [1] was 99% (inactive); in test [1] (setting [6]) it was 98.6%; in test [1] (setting [7]), 98.6%; in test [3], 101% (inactive). Moreover, the GFP response relative to DMSO in test [2] was 93.1% (inactive); in test [2] (setting [8]), 94.2%; in test [2] (setting [9]), 94.1%. In addition, the GFP response, % of DMSO is 105% (inactive) in test [4], 97.3% (inactive) in test [5], 95.6% in test [5] (setting [6]) and 96.8% in test [5] (setting [7]).

`O=C(OCC(=O)N1CCN(C(=O)c2ccco2)CC1)c1cc(-c2cccc(Br)c2)nc2ccccc12`: the GFP response vs DMSO in test [1] is 80.3% (inactive); in test [1] (setting [6]), 75.5%; in test [1] (setting [7]) it was 76.9%; in test [3] it was 125% (inactive). The GFP response relative to DMSO in test [2] is 139% (inactive); in test [2] (setting [8]) it was 117%; in test [2] (setting [9]) it was 144%. Further, the GFP response, % of DMSO was 127% (inactive) in test [4], 128% (inactive) in test [5], 114% in test [5] (setting [6]) and 125% in test [5] (setting [7]).

On to `O=C(Cc1ccc(Cl)cc1)NNC(=S)NC(=O)c1cccs1`, for which the GFP response vs DMSO is 104% (inactive) in test [1], 104% in test [1] (setting [6]), 104% in test [1] (setting [7]) and 114% (inactive) in test [3]. Also, the GFP response relative to DMSO was 150% (active) in test [2], 151% in test [2] (setting [8]) and 151% in test [2] (setting [9]). Further, the GFP response, % of DMSO in test [4] was 102% (inactive); in test [5], 109% (inactive); in test [5] (setting [6]), 115%; in test [5] (setting [7]), 104%.

Consider `COc1ccc(/C=C/C(=O)c2ccc(OC)cc2O)cc1`, for which the GFP response vs DMSO in test [1] was 99.9% (inactive); in test [1] (setting [6]), 100%; in test [1] (setting [7]), 99.3%; in test [3], 104% (inactive). Moreover, the figures for the GFP response relative to DMSO in test [2], in test [2] (setting [8]) and in test [2] (setting [9]) were 98.8% (inactive), 99.3% and 100%, respectively. Moreover, the GFP response, % of DMSO in test [4] was 100% (inactive); in test [5], 102% (inactive); in test [5] (setting [6]) it was 102%; in test [5] (setting [7]), 100%.

`Cc1nc2ccccc2c(=O)n1/N=C/c1ccc([N+](=O)[O-])o1`: the GFP response vs DMSO in test [1] is 104% (inactive); in test [1] (setting [6]), 108%; in test [1] (setting [7]) it was 104%; in test [3], 116% (inactive). For the same molecule, the figures for the GFP response relative to DMSO in test [2], in test [2] (setting [8]) and in test [2] (setting [9]) were 121% (inactive), 120% and 121%, respectively. Also, the GFP response, % of DMSO in test [4] is 102% (inactive); in test [5], 121% (inactive); in test [5] (setting [6]), 128%; in test [5] (setting [7]), 115%.

On to `CCCc1nnc(NC(=O)c2nc(S(=O)(=O)Cc3cccc(C)c3)ncc2Cl)s1`, for which the GFP response vs DMSO in test [1] is 95.1% (inactive); in test [1] (setting [6]), 96.4%; in test [1] (setting [7]), 95.2%; in test [3] it was 103% (inactive). The values for the GFP response relative to DMSO in test [2], in test [2] (setting [8]) and in test [2] (setting [9]) were 106% (inactive), 102% and 107%, respectively. The GFP response, % of DMSO in test [4] was 101% (inactive); in test [5], 97.2% (inactive); in test [5] (setting [6]) it was 99.3%; in test [5] (setting [7]), 98.2%.

Consider `O=C(O)CSc1nnc(-c2ccncc2)n1CCc1ccccc1`, for which the GFP response vs DMSO in test [1] was 98.2% (inactive); in test [1] (setting [6]), 98.4%; in test [1] (setting [7]) it was 100%; in test [3], 100% (inactive). For the same molecule, the GFP response relative to DMSO in test [2] was 102% (inactive); in test [2] (setting [8]), 98.7%; in test [2] (setting [9]) it was 103%. The GFP response, % of DMSO in test [4] is 98.3% (inactive); in test [5], 91.3% (inactive); in test [5] (setting [6]) it was 91.5%; in test [5] (setting [7]) it was 90.2%.

In the case of `CC(C)c1ccc2c(c1)C1(NN=C(c3ccccc3)S1)C(=O)N2` (stereo not given), the GFP response vs DMSO in test [1] is 105% (inactive); in test [1] (setting [6]), 107%; in test [1] (setting [7]), 104%; in test [3] it was 100% (inactive). Besides, the results for the GFP response relative to DMSO in test [2], in test [2] (setting [8]) and in test [2] (setting [9]) were 96.2% (inactive), 95.6% and 98.3%, respectively. The GFP response, % of DMSO in test [4] is 95.7% (inactive); in test [5] it was 91.3% (inactive); in test [5] (setting [6]), 96.5%; in test [5] (setting [7]), 88%.

Consider `O=C(c1cccc2ccccc12)N1CCN(c2ccccc2F)CC1`, for which the GFP response vs DMSO in test [1] was 97.8% (inactive); in test [1] (setting [6]) it was 92.9%; in test [1] (setting [7]), 95.7%; in test [3], 101% (inactive). The GFP response relative to DMSO in test [2] was 102% (inactive); in test [2] (setting [8]), 99.1%; in test [2] (setting [9]), 102%. The GFP response, % of DMSO in test [4] is 102% (inactive); in test [5], 94.4% (inactive); in test [5] (setting [6]), 92%; in test [5] (setting [7]), 93.2%.

For the molecule `COc1ccc([N+](=O)[O-])c(S(=O)(=O)c2ccc(Cl)cc2)n1`, the GFP response vs DMSO is 84.5% (inactive) in test [1], 54.7% in test [1] (setting [6]), 74.7% in test [1] (setting [7]) and 136% (inactive) in test [3]. Also, the GFP response relative to DMSO is 333% (active) in test [2], 173% in test [2] (setting [8]) and 309% in test [2] (setting [9]). The GFP response, % of DMSO is 131% (inactive) in test [4], 93.4% (inactive) in test [5], 100% in test [5] (setting [6]) and 78.8% in test [5] (setting [7]).

In the case of `CCCOc1ccc(C(=O)NNC(=S)NC(=O)c2ccco2)cc1`, the GFP response vs DMSO in test [1] is 124% (inactive); in test [1] (setting [6]), 111%; in test [1] (setting [7]), 110%; in test [3], 137% (inactive). In addition, the GFP response relative to DMSO in test [2] was 175% (active); in test [2] (setting [8]), 148%; in test [2] (setting [9]), 167%. Besides, the GFP response, % of DMSO was 131% (inactive) in test [4], 134% (inactive) in test [5], 132% in test [5] (setting [6]) and 121% in test [5] (setting [7]).

Consider `O=C1C(Cl)=C(Nc2ccc(F)cc2)C(=O)N1CCc1ccccc1`, for which the GFP response vs DMSO in test [1] is 100% (inactive); in test [1] (setting [6]) it was 99.3%; in test [1] (setting [7]), 101%; in test [3] it was 101% (inactive). The GFP response relative to DMSO was 95.7% (inactive) in test [2], 95.9% in test [2] (setting [8]) and 96.2% in test [2] (setting [9]). In addition, the GFP response, % of DMSO in test [4] was 104% (inactive); in test [5] it was 100% (inactive); in test [5] (setting [6]), 101%; in test [5] (setting [7]), 99.3%.
